Columns and labels:
[1] = system: L-type calcium channel in TPCs; experiment: Calcium imaging; assay type: cell-based, human; conditions: H89 2HCl 10 μM; Fluo-4AM; n = 3
TPCs = experiment: Cell; assay type: cell-based, human; conditions: forskolin, then H89 2HCl (10 μM), then (S)-(-)-Bay K8644 (10 μM); F-actin, p-MLC2^Ser15, collagen contraction; n = 3
Outline: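 A commercial collagen gel contraction kit was used. Harvested pericytes (5 × 10^6) were mixed 1:4 v/v with collagen solution and polymerised at 37 °C for 1 h. Medium was then added over each lattice and gels were incubated for 2 days. Gel size (contraction index) was measured at 48 h by image analysis.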

[2] = system: intracellular calcium of TPCs; experiment: Intravital GCaMP6 calcium imaging in TPCs treated with U46619; assay type: in vivo, mouse; conditions: PC^lin-KO-GCaMP6 mice compared with PC^lin-GCaMP6 mice; n = 6
tumor vessels [3] = experiment: Two-photon vasoconstriction assay of tumor vessels exposed to U46619; assay type: in vivo, mouse; conditions: MC-38-luc-LM3 orthotopic tumor, two-photon microscopy, U46619 10 min; n = 6
tumor vessels [4] = experiment: Intravital imaging of RBC velocity and vessel diameter change post-U46619; assay type: in vivo, mouse; conditions: n = 6
Outline: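 Tumor-bearing mice received FITC-dextran i.v. before imaging. The exposed tumor was viewed with a 4× objective. A rapid line scan (735 lines per second) bisected the central axis of the capillary lumen, so that moving RBCs appeared as oblique shadows. Blood velocity was derived as Δx/Δt.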

Row | Compound | calcium currents in TPCNM^NKX2-3+siPDE1C [1] | forskolin-increased calcium currents in TPCLM^siNKX2-3+PDE1C [1] | contraction of TPCLM^gNKX2-3+PDE1C (TPCs) | response of intracellular Ca^2+ of TPCs to U46619 [2] | change of capillary diameter after U46619 treatment, PC^lin mice (tumor vessels [3]) | reduction of capillary diameter after U46619 treatment, PC^lin-KO mice (tumor vessels [3]) | tumor blood velocity after exposure to U46619, PC^lin-KO mice (tumor vessels [4]; compared with before treatment) | vascular diameter after exposure to U46619, PC^lin-KO mice (tumor vessels [4]; compared with before treatment) | tumor blood velocity and vascular diameter before and post-treatment with U46619, PC^lin mice (tumor vessels [4])
1 | Cl.Cl.O=S(=O)(NCCNC/C=C/c1ccc(Br)cc1)c1cccc2cnccc12 [H89 2HCl] | reduced calcium currents | reversed | suppressed | – | – | – | – | – | –
2 | CCCCC[C@H](O)/C=C/[C@@H]1[C@@H](C/C=C\CCCC(=O)O)[C@H]2CO[C@@H]1C2 [U46619, 9,11-dideoxy-9α,11α-methanoepoxy prostaglandin F2α] | – | – | – | significantly increased | no obvious change | ~ 20% | significantly decreased | significantly decreased | no significant difference

Reference: publication PMC12318036 (Nature Communications, 2025)
